UCH37 DUB inh = inhibitors of human deubiquitinating enzyme UCH37 | Q9Y5K5 | purified proteasome/UCH37, Ub-AMC cleavage fluorescence | inhibition, % (concentration not given with the values) | hit rate 0.33% among 330,000;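 active = mean inhibition over replicate wells above about 20%, limit read from the data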;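 also: 0% = compound-free wells with enzyme and 100% = wells lacking proteasome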
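Reagent: Ub-AMC substrate; assay system: Proteasome-associated human UCH37 deubiquitinase; controls: no-proteasome and no-compound wells; read-out: % inhibition of Ub-AMC cleavage fluorescence; timing: 30 min preincubation with enzyme, 25 min cleavage at room temperature; signal: AMC fluorescence from Ub-AMC cleavage, excitation 355 nm, emission 460 nm; buffer or medium: Tris-HCl pH 7.4 plus ovalbumin, ATP-MgCl2, DTT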
NSD2 inh = inhibitors of human histone methyltransferase NSD2; hit rate 0.54% among 310,000; NSD2 peptide methylation, AlphaScreen, 120 min; O96028; inhibition, % at 12.5 µM; in the data active = inhibition above about 50%
SIRT5 block = blocks human SIRT5 desuccinylation of peptide; Q9NXA8; Purified SirT5, succinyl-peptide AMC, trypsin-coupled fluorescence; inhibition, % at 15 µM; hit rate 1.1% among 330,000; in the data active = inhibition above about 15%
Target sequence (Q9NXA8 whole entry, looked up): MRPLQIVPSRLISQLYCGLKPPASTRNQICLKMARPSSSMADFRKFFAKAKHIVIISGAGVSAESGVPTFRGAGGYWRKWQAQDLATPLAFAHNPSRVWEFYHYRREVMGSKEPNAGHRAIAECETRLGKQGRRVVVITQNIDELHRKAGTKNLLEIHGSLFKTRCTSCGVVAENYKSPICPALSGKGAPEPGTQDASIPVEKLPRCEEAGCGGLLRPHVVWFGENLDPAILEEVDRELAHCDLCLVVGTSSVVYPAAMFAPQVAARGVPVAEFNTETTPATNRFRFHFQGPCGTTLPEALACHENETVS
Casp6 inh = caspase-6 (human) enzyme inhibition; hit rate 0.53% among 350,000; inhibition, % at 12.5 µM; purified caspase-6, Z-VEID-R110 cleavage fluorescence;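 active = mean inhibition across replicates at least about 35%, with every replicate also reaching that limit, limit read from the data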;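 also: 0% = median of neutral control wells and 100% = no fluorescence left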
Target sequence (P55212 24-179 limits assumed): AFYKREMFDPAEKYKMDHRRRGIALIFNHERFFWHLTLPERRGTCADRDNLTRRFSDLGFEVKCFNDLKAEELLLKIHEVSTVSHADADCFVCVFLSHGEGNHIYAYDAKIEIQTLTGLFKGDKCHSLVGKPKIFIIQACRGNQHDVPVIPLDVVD
Target sequence (P55212 194-293 limits assumed): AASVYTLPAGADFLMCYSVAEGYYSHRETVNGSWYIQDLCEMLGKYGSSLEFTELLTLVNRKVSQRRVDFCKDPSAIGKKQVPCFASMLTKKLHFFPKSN
FGF22 binding = FGF22 (human) thermal shift binding; activity (Tm shift, normalised), % at 9.99 µM; AID 651658; recombinant FGF22 thermal shift, SYPRO orange fluorescence; percent of sucrose octasulfate shift, DMSO zero; hit rate 1.5% among 340,000;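 active = mean Tm shift, scaled 0 neutral to 100 positive control, at about 1.3% or above, every replicate too, limit read from the data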
Numbers without * were called inactive. Compounds with a hit are over-represented: about 2.6% of the library has one in this group of screens.

For Cc1ccc(C=NNC(=O)NC23CC4CC(CC(C4)C2)C3)o1 the results were UCH37 DUB inh 7.
COc1ccc(C(=O)NCCN2CCOCC2)c(OC)c1 was read as UCH37 DUB inh 3, NSD2 inh -3, SIRT5 block -3, Casp6 inh -3 and FGF22 binding 44*.
COc1ccc(NC(=O)Nc2cccc3c2O[C@H](CN(C)C(=O)Nc2cccc4ccccc24)[C@@H](C)CN([C@@H](C)CO)C3=O)cc1 was read as FGF22 binding 0.
CN(N=Cc1cc(Cl)cc(Cl)c1O)C(=S)NC(C)(C)C was read as UCH37 DUB inh -19.
COc1ccccc1NS(=O)(=O)c1cc(C(=O)NC2CCN(Cc3ccccc3)CC2)ccc1C was read as NSD2 inh 1, SIRT5 block -14, Casp6 inh 55* and FGF22 binding 0.
`CCCCn1c(N)c(Sc2ccc(C)cc2)c(=O)[nH]c1=O` gave UCH37 DUB inh 5 and NSD2 inh 1.
O=C1CNC(=O)/C1=C/c1ccc(Br)cc1 was read as UCH37 DUB inh 4, NSD2 inh 18, SIRT5 block 25*, Casp6 inh 2 and FGF22 binding 0.
For COc1ccc(CN(C)C[C@H]2OCCCC[C@H](C)Oc3ccc(NS(=O)(=O)c4ccccc4)cc3C(=O)N([C@@H](C)CO)C[C@@H]2C)cc1 the results were SIRT5 block -6, Casp6 inh 0 and FGF22 binding 0.
For COc1ccccc1Nc1nc2ccc(C)cc2cc1C#N the results were NSD2 inh -3.
For COc1cc(/C=C2\SC(=S)N(C(C(=O)O)c3ccccc3)C2=O)cc(OC)c1OC (stereo not drawn) the results were UCH37 DUB inh 6, NSD2 inh 9, SIRT5 block 16*, Casp6 inh 5 and FGF22 binding 0.
Screening C[C@@H]1CN([C@H](C)CO)C(=O)Cc2cc(NS(=O)(=O)c3cccs3)ccc2O[C@H]1CN(C)C(=O)Nc1cccc2ccccc12 returned FGF22 binding 0.
COc1ccccc1NC(C)=O was read as UCH37 DUB inh -1 and NSD2 inh 4.
Screening O=C(CN1CCOCC1)N[C@H]1CC[C@@H](CCNC(=O)C2CCCCC2)O[C@H]1CO returned SIRT5 block 0, Casp6 inh -2 and FGF22 binding 0.
Screening CC(C)C[C@H](NC(=O)c1[nH]cnc1C(=O)Nc1ccccc1)C(=O)OC(C)(C)C returned UCH37 DUB inh 28*, SIRT5 block 0, Casp6 inh 1 and FGF22 binding 0.
Cc1ccc(NC2=CC(=NS(=O)(=O)c3cccs3)c3ccccc3C2=O)cc1 was read as UCH37 DUB inh 22*.
For C[C@@H]1CN([C@H](C)CO)C(=O)c2c(c3ccccc3n2C)-c2ccccc2CO[C@H]1CN(C)S(=O)(=O)c1ccc(C(F)(F)F)cc1 the results were SIRT5 block 25*, Casp6 inh 6 and FGF22 binding 0.
For COc1ccc(/C=C/C(=O)O)cc1S(=O)(=O)NC1CCS(=O)(=O)C1 (stereo not drawn) the results were UCH37 DUB inh 1, NSD2 inh 0, SIRT5 block -5, Casp6 inh 6 and FGF22 binding 44*.
`OC(Cc1ccccc1)c1ncc(-c2ccc(Cl)cc2)[nH]1` (stereo not drawn) gave NSD2 inh 1, SIRT5 block -4, Casp6 inh 1 and FGF22 binding 1.
`O=[N+]([O-])c1cccc(S(=O)(=O)N/N=C\c2ccc3c(c2)OCO3)c1` gave NSD2 inh 0, SIRT5 block 20*, Casp6 inh 2 and FGF22 binding 0.
Screening COc1ccc(CN2CCN(C(=O)c3cccc4ccccc34)CC2)c(OC)c1OC returned UCH37 DUB inh 4, NSD2 inh 1, SIRT5 block 15*, Casp6 inh 11 and FGF22 binding 0.
Screening Cc1ccc(N(CC(=O)N/N=C/c2cccnc2)S(=O)(=O)c2ccccc2)cc1 returned NSD2 inh -1, SIRT5 block 9, Casp6 inh 1 and FGF22 binding 44*.
COC(=O)c1cn(C[C@H](Cc2ccccc2)NC(=O)Nc2ccccc2)nn1 was read as SIRT5 block 1, Casp6 inh 1 and FGF22 binding 0.
`Cc1noc(C)c1S(=O)(=O)Nc1ccc2c(c1)CC(=O)N([C@H](C)CO)C[C@H](C)[C@H](CN(C)Cc1ccc(-c3ccccc3)cc1)O2` gave SIRT5 block 15*, Casp6 inh 1 and FGF22 binding 0.
Screening COCC(C)n1c(C)cc(C(=O)COC(=O)/C=C/c2cccc(F)c2)c1C (stereo not drawn) returned UCH37 DUB inh -1, NSD2 inh 2, SIRT5 block -1, Casp6 inh 2 and FGF22 binding 43*.
`Cc1c(C(=O)O)cccc1-n1c(C)cc(/C=N/Nc2ccc([N+](=O)[O-])cn2)c1C` gave NSD2 inh 17, SIRT5 block 16* and Casp6 inh 33.
`NS(=O)(=O)c1cccc(NC(=O)CSc2n[nH]c(-c3cccs3)n2)c1` gave UCH37 DUB inh -1, NSD2 inh 2, SIRT5 block -1, Casp6 inh -1 and FGF22 binding 1.
Screening Cc1nc(N2C(=O)C(=O)/C(=C(/O)c3ccccc3)C2c2ccco2)sc1C (stereo not drawn) returned UCH37 DUB inh 3 and NSD2 inh -2.
Cc1ccc(NS(=O)(=O)c2ccc3c(c2)N(C)CCO3)cc1 was read as NSD2 inh 7, SIRT5 block 22*, Casp6 inh 0 and FGF22 binding 0.
CC(C)CC#Cc1ccc([C@H]2[C@H](CO)N3CCCCN(C(=O)NC4CCCC4)C[C@@H]23)cc1 was read as SIRT5 block 17*, Casp6 inh -1 and FGF22 binding 0.
O=C(Cc1ccc(Br)cc1)OCC(=O)N1CCCCCC1 was read as UCH37 DUB inh 3, NSD2 inh -2, Casp6 inh 3 and FGF22 binding 43*.

Compound activity from PubChem.
